Results: ChEMBL document CHEMBL3525931, “Stereoselective interaction of pantoprazole with ABCG2. II. In vitro flux analysis” (Drug Metab Dispos, 2012)

Legend:
[1] = Observed permeability in MDCK2 cells assessed as apical to basolateral transport at 30 uM after 0.5 to 1 hrs by HPLC method; type: ADME, cell-based, Canis lupus familiaris; details: dog, mdck-ii
Method in brief: (§1)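 Mock (empty pcDNA3.1) or rat Abcg2/human ABCG2-transfected MDCKII, G418-selected, seeded on 3.0-μm Transwell filters at 1.0×10^6 cells/well, grown 4 days to TEER >200 Ω·cm². Single isomer loaded apical or basolateral in serum-free Opti-MEM I with 0.2 μCi/ml [3H]mannitol, 37°C 5% CO2. Receiver sampled at 0.5 and 1 h. Quantified by HPLC-UV 290 nm. Permeability = initial rate/(area × donor concentration). Efflux ratio = B→A rate / A→B rate. n = 3, mean ± S.D.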

[2] = Observed permeability in MDCK2 cells assessed as basolateral to apical transport at 200 uM after 0.5 to 1 hrs by HPLC method; type: ADME, cell-based, Canis lupus familiaris; details: dog, mdck-ii; method in brief: as §1
[3] = Observed permeability in MDCK2 cells assessed as apical to basolateral transport at 3 uM after 0.5 to 1 hrs by HPLC method; type: ADME, cell-based, Canis lupus familiaris; details: dog, mdck-ii; method in brief: as §1
[4] = Observed permeability in MDCK2 cells assessed as apical to basolateral transport at 3 to 200 uM after 0.5 to 1 hrs by HPLC method; type: ADME, cell-based, Canis lupus familiaris; details: dog, mdck-ii; method in brief: as §1
[5] = molecular target: T1, Broad substrate specificity ATP-binding cassette transporter ABCG2 (Homo sapiens, UniProt Q9UNQ0); experiment: Observed permeability in MDCK2 cells expressing human ABCG2 assessed as ABCG2-mediated basolateral to apical transport at 200 uM after 0.5 to 1 hrs by HPLC method; type: ADME, cell-based; details: mdck-ii; method in brief: as §1
T1 sequence (Q9UNQ0 whole entry): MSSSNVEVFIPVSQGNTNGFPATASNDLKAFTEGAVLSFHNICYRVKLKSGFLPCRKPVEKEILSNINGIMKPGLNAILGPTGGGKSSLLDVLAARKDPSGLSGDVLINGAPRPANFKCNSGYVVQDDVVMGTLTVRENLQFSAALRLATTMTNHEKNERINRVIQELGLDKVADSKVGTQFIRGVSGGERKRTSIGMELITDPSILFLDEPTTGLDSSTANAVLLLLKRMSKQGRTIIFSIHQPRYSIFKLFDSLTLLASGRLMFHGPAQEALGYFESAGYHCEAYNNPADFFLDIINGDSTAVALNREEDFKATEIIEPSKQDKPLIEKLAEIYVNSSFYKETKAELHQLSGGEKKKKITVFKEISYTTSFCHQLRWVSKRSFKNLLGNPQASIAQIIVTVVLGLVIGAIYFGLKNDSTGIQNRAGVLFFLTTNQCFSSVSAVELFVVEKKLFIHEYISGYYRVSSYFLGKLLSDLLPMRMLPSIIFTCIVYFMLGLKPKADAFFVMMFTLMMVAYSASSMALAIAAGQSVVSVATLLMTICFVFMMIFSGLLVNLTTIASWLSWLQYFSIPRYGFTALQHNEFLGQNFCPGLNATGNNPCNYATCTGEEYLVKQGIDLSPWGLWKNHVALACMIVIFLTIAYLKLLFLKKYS

ABCG2 [6] = molecular target: T2, ABCG2 (Homo sapiens, UniProt Q9UNQ0); experiment: Asymmetry efflux ratio in MDCK2 cells expressing human ABCG2 assessed as ABCG2-mediated drug transport ratio at 3 uM after 0.5 to 1 hrs by HPLC method; type: ADME, cell-based; method in brief: as §1
T2 sequence (Q9UNQ0 whole entry): T1 sequence (Q9UNQ0 whole entry)

[7] = Observed permeability in MDCK2 cells assessed as basolateral to apical transport at 10 uM after 0.5 to 1 hrs by HPLC method; type: ADME, cell-based, Canis lupus familiaris; details: dog, mdck-ii; method in brief: as §1
ABCG2 [8] = molecular target: T3, ABCG2 (Rattus norvegicus, UniProt Q80W57); experiment: Asymmetry efflux ratio in MDCK2 cells expressing rat ABCG2 assessed as ABCG2-mediated drug transport ratio at 3 uM after 0.5 to 1 hrs by HPLC method; type: ADME, cell-based; method in brief: as §1
T3 sequence (Q80W57 whole entry): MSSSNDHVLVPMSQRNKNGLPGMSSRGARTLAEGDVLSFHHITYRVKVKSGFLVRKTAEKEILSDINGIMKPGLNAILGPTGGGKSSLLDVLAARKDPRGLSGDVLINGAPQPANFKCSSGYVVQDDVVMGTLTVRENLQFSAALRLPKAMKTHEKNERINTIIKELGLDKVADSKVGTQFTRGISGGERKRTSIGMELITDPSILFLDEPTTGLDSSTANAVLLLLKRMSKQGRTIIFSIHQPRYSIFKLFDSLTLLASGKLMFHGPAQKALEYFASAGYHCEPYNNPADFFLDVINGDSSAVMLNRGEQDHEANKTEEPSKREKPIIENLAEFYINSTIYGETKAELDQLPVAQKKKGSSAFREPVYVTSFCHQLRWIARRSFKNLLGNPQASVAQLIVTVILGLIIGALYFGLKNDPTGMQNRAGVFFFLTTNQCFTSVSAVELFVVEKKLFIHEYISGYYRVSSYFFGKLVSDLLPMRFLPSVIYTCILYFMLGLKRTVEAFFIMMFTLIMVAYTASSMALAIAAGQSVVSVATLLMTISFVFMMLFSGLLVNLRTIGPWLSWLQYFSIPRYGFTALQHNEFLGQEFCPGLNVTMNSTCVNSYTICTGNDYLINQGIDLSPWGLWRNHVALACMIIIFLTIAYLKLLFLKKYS

ABCG2 [9] = molecular target: T3, ABCG2; experiment: Asymmetry efflux ratio in MDCK2 cells expressing rat ABCG2 assessed as ABCG2-mediated drug transport ratio at 10 uM after 0.5 to 1 hrs by HPLC method; type: ADME, cell-based; method in brief: as §1
ABCG2 [10] = molecular target: T2, ABCG2; experiment: Asymmetry efflux ratio in MDCK2 cells expressing human ABCG2 assessed as ABCG2-mediated drug transport ratio at 10 uM after 0.5 to 1 hrs by HPLC method; type: ADME, cell-based; method in brief: as §1
ABCG2 [11] = molecular target: T3, ABCG2; experiment: Asymmetry efflux ratio in MDCK2 cells expressing rat ABCG2 assessed as ABCG2-mediated drug transport ratio at 200 uM after 0.5 to 1 hrs by HPLC method; type: ADME, cell-based; method in brief: as §1
[12] = Asymmetry efflux ratio in MDCK2 cells assessed as drug transport ratio at 3 to 200 uM after 0.5 to 1 hrs by HPLC method; type: ADME, cell-based, Canis lupus familiaris, MDCK-II; details: dog, MDCK; method in brief: as §1
[13] = molecular target: T1, Broad substrate specificity ATP-binding cassette transporter ABCG2; experiment: Observed permeability in MDCK2 cells expressing human ABCG2 assessed as ABCG2-mediated apical to basolateral transport at 30 uM after 0.5 to 1 hrs by HPLC method; type: ADME, cell-based; details: mdck-ii; method in brief: as §1
[14] = molecular target: T1, Broad substrate specificity ATP-binding cassette transporter ABCG2; experiment: Observed permeability in MDCK2 cells expressing human ABCG2 assessed as ABCG2-mediated apical to basolateral transport at 50 uM after 0.5 to 1 hrs by HPLC method; type: ADME, cell-based; details: mdck-ii; method in brief: as §1
[15] = molecular target: T1, Broad substrate specificity ATP-binding cassette transporter ABCG2; experiment: Maximum drug transport rate in MDCK2 cells expressing human ABCG2 assessed as ABCG2-mediated transport by HPLC method; type: ADME, cell-based; details: mdck-ii
Method in brief: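 Kinetics came from the same Transwell bidirectional flux runs in rat Abcg2- or human ABCG2-MDCKII, with donor 3–200 μM single isomer. Cellular concentrations were predicted from a three-compartment model using PS_D from mock cells and PS_PC from mannitol. Apparent apical efflux permeability was fitted against predicted cellular concentration by saturable kinetics to give K_M and T_max.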

[16] = molecular target: T4, Broad substrate specificity ATP-binding cassette transporter ABCG2 (Rattus norvegicus, UniProt Q80W57); experiment: Observed permeability in MDCK2 cells expressing rat ABCG2 assessed as ABCG2-mediated apical to basolateral transport at 3 uM after 0.5 to 1 hrs by HPLC method; type: ADME, cell-based; details: mdck-ii; method in brief: as §1
T4 sequence (Q80W57 whole entry): T3 sequence (Q80W57 whole entry)

[17] = Observed permeability in MDCK2 cells assessed as basolateral to apical transport at 50 uM after 0.5 to 1 hrs by HPLC method; type: ADME, cell-based, Canis lupus familiaris; details: dog, mdck-ii; method in brief: as §1

Papp [1] [uL/hr/cm2]	Papp [2] [uL/hr/cm2]	Papp [3] [uL/hr/cm2]	Papp [4] [uL/hr/cm2]	Papp [5] [uL/hr/cm2]	efflux ratio at 3 µM (ABCG2 [6])	Papp [7] [uL/hr/cm2]	efflux ratio at 3 µM (ABCG2 [8])	efflux ratio at 10 µM (ABCG2 [9])	efflux ratio at 10 µM (ABCG2 [10])	efflux ratio at 200 µM (ABCG2 [11])	efflux ratio at up to 200 µM [12]	Papp [13] [uL/hr/cm2]	Papp [14] [uL/hr/cm2]	Drug transport [15] [nmol/hr.cm2]	Papp [16] [uL/hr/cm2]	Papp [17] [uL/hr/cm2]	SMILES
116	135	118	121	132	15	130	34	7.44	8.06	1.07	1.04	67.6	109	3.29	7.4	126	COc1ccnc(C[S@+]([O-])c2nc3cc(OC(F)F)ccc3[nH]2)c1OC
110	140	116	121	179	8.61	121	18.7	11	5.81	1.29	1.04	43.6	79.6	10.2	12.8	135	COc1ccnc(C[S@@+]([O-])c2nc3cc(OC(F)F)ccc3[nH]2)c1OC
